The test system of experiment [1] is ARE/Nrf2 transcriptional activity. The experiment in a line: ARE/NRF2 luciferase reporter assay in ARE/HepG2/Luciferase reporter cells. It is filed as cell-based. The conditions noted are these: 24 hours; for IC50: read-out: IC50 in HepG2 ARE/NRF2 reporter assay, 200μM t-BHQ, compounds 20nM to 10μM. The gist of the method:
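HepG2 ARE-luciferase reporter cells (7,000/well) cultured 24 h before test compound; t-BHQ added 30 min later; 24 h at […]; one-step luciferase reagent, luminescence read. Screen: 5μM, 200 or 500μM t-BHQ, two independent runs, Z-scores normalized to mean of compound-treated wells. Dose-response: […] serial dilutions 20nM–10μM plus 200μM t-BHQ; 0.5% DMSO control; percent of DMSO control.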

Experiment [2] concerns NRF2 nuclear translocation. The experiment in a line: NRF2 nuclear translocation high-content screen in HepG2 cells. It is filed as cell-based. The conditions noted are these: 0.625-10μM compound + 200μM t-BHQ, 2 hours.
Experiment [3] has as its system MM.1S cells. The experiment in a line: Detection of mitochondrial superoxide. It is filed as cell-based, human. The note with it: 24 hours; for mitochondrial superoxide induction (rank among six drug candidates): 0.6, 1.25, 2.5 and 5μM.
The subject of experiment [4] is MM.1S cells. The experiment in a line: MTS assay of cell growth in MM.1S cells. It is filed as cell-based, human.
Experiment [5] has as its system U266 cells. The experiment in a line: Detection of mitochondrial superoxide. The conditions noted are these: 24 hours. It is filed as cell-based, human.
Experiment [6] concerns U266 cells. The experiment can be described thus: Viability by DAPI staining. It is filed as cell-based, human. The note with it: 5μM, 24 hours. The gist of the method: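 Over 24 hours, U266 cells (RPMI 1640, 10% heat-inactivated FBS, 1% L-glutamine, penicillin-streptomycin; 5% CO2, 37°C) were treated with test compound at 5μM, alone or with 200μM pyocyanin. Vehicle was the negative control and 200μM pyocyanin the positive control. Cells were stained with DAPI, and viability was scored by flow cytometry as percentage DAPI-negative. Mean and SEM are reported.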

Experiment [7] concerns U266 cells. The experiment can be described thus: MTS assay of cell growth in U266 cells. The conditions noted are these: 5μM single agent, 24, 48 and 72 hours. It is filed as cell-based, human.
Experiment [8] concerns NRF2 nuclear translocation. The experiment in a line: NRF2 nuclear translocation assay in MM.1S cells. It is filed as cell-based, human. The note with it: 2 hours, no t-BHQ. The gist of the method:
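MM.1S cells (300,000/well) exposed 2 h to test compound, DMSO or 2 mM N-acetyl-L-cysteine; fixed 4% PFA 30 min, permeabilized/blocked (2% BSA, 0.1% Triton X-100) 30 min; stained with Hoechst 33342 (4ug/mL) and NRF2-Alexa Fluor 488 antibody (1:1000); high-content imaging and image analysis; NRF2 inhibition expressed as Z-scores.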

Consider `Cc1ccc(NC(=O)c2cccc(C(C)(C)C#N)c2)cc1Nc1ccc2ncn(C)c(=O)c2c1` [AZ-628], for which, in experiment [1], the IC50 was found to be 1000 nM. Further, the “effect on nuclear translocation of NRF2 (ratio of cytoplasmic to nuclear NRF2)” value (from here on “effect … (ratio of cytoplasmic to nuclear NRF2)”) in experiment [2] is recorded as “affected nuclear translocation of NRF2”. In experiment [3], the “mitochondrial superoxide induction (rank among six drug candidates)” value is “followed by AZ-628”. For the same compound, in experiment [4] (2.5μM and 5μM, 48 hours), the cell growth result is recorded as “significant inhibition of cell growth”.

As for brusatol, the mitochondrial superoxide levels entry in experiment [5] (5μM) is recorded as “increased superoxide levels”. Besides, the “viability (percentage of DAPI-negative viable cells)” value in experiment [6] is “decreased viability”. The cell growth result in experiment [4] (5μM single agent, 24, 48 and 72 hours) is given as “efficiently suppressed growth”; in experiment [7], “efficiently suppressed growth”.

Take `Cc1ccc(C(=O)Cn2c3c(sc2=N)CCCC3)cc1` [Pifithrin-α, pifithrin-α]: the IC50 in experiment [1] stood at 160 nM.

As for `O=C1NCCc2[nH]c(-c3ccncc3)cc21` [PHA-767491], the IC50 in experiment [1] is 2410 nM. Besides, the “effect … (ratio of cytoplasmic to nuclear NRF2)” value in experiment [2] was “affected nuclear translocation of NRF2”. In addition, the “mitochondrial superoxide induction (rank among six drug candidates)” value in experiment [3] is listed as “most potent superoxide inducer”. In addition, the cell growth result in experiment [4] (2.5μM and 5μM, 48 hours) is listed as “significant inhibition of cell growth”.

In the case of vitamin B12, the IC50 in experiment [1] was found to be 620 nM.

As to `Cn1c2cccc(=O)c-2nc2ccccc21` [Pyocyanin, pyocyanin], the mitochondrial superoxide induction result is “efficient and dose-dependent induction of mitochondrial superoxide” in experiment [3] (serial dilutions 0 to 300μM); “efficient and dose-dependent induction of mitochondrial superoxide” in experiment [5] (serial dilutions 0 to 300μM).

Turning to `CC(C)(C)c1cc(O)ccc1O` [t-BHQ, tert-butylhydroquinone], the “induction of NRF2 transcriptional activity” value in experiment [1] (200μM or 500μM t-BHQ, HepG2 cells) is on record as “robust induction of NRF2 transcriptional activity”.

With `N#C/C(=C(/N)Sc1ccc(N)cc1)c1ccccc1C(F)(F)F` [SL-327], the IC50 in experiment [1] amounted to 310 nM. Besides, in experiment [2], the “effect … (ratio of cytoplasmic to nuclear NRF2)” value is on record as “affected nuclear translocation of NRF2”. In experiment [8], the “effect on nuclear translocation of NRF2” value was “anticipated inhibitory effect on nuclear translocation of NRF2”. Moreover, in experiment [3], the “mitochondrial superoxide induction (rank among six drug candidates)” value is “followed by AZ-628 and SL-327”.

Consider `C=CCc1cccc(/C=N/NC(=O)CN2CCN(Cc3ccccc3)CC2)c1O` [PAC-1], for which the IC50 in experiment [1] worked out at 2700 nM.
